Assay results taken from ChEMBL document CHEMBL3098104, “Design, synthesis and preliminary SAR studies of novel N-arylmethyl substituted piperidine-linked aniline derivatives as potent HIV-1 NNRTIs” (Bioorg Med Chem, 2014).
pEC50: −log10 of the molar value.

Key:
[1] = tested on: Human immunodeficiency virus 1; test: Fold resistance, ratio of EC50 for HIV1 RES056 expressing K103N/Y181C mutant infected in human MT4 cells to EC50 for wild-type HIV1 3B infected in human MT4 cells; format: functional
How it was run: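 MTT protection assay in MT-4 cells run in parallel against the K103N/Y181C double mutant (RES056) and wild-type IIIB. Viability read 5 days after infection. Fold resistance = EC50 against the mutant divided by EC50 against IIIB. Median of two or three parallel assays.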

[2] = Selectivity index, ratio of CC50 for human MT4 cells to EC50 for HIV1 RES056 harboring reverse transcriptase K103N/Y181C mutant infected in human MT4 cells; format: toxicity, cell-based; settings: read-out: Ratio CC50/EC50
How it was run: (§1)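 MT-4 cells pelleted 5 min at 1000 rpm, resuspended at 6 × 10^5 cells/ml and plated. Compounds added from 10× stocks at the start, in triplicate wells, to HIV-infected and mock-infected cells in parallel. Viability read by MTT 5 days after infection. EC50 is 50% protection from virus-induced cytotoxicity. CC50 is 50% loss of viability in mock-infected cells. SI = CC50/EC50. Median of two or three parallel assays.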

[3] = Selectivity index, ratio of CC50 for human MT4 cells to EC50 for HIV1 3B infected in human MT4 cells; format: toxicity, cell-based; settings: read-out: Ratio CC50/EC50
How it was run: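 MT-4 cells at 6 × 10^5 cells/ml, in triplicate wells, infected with HIV-1 IIIB or mock-infected. Compounds added from 10× stocks at the start of infection. MTT viability read on day 5. SI = CC50 (mock-infected cells) / EC50 (IIIB). Median of two or three parallel assays.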

[4] = tested on: Human immunodeficiency virus 2; test: Antiviral activity against HIV2 ROD infected in human MT4 cells assessed as inhibition of viral cytopathicity after 5 days by MTT assay; format: functional, organism-based; settings: Human immunodeficiency virus 2, ISOLATE ROD, MT4, 120 h
How it was run: (§2)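 HIV-infected MT-4 cells were compared with mock-infected wells in triplicate. Exponentially growing cells were pelleted for 5 min at 1000 rpm and resuspended at 6 × 10^5 cells/ml. Compound was added at the start of infection from stocks at 10× final concentration. Viability was read by MTT five days post-infection. EC50 is the concentration giving 50% protection against virus-induced cytotoxicity, taken as the median of two or three parallel assays.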

[5] = Cytotoxicity against human MT4 cells assessed as cell viability after 5 days by MTT assay; format: cell-based
How it was run: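 Mock-infected MT-4 cells, from exponentially growing cultures pelleted and resuspended at 6 × 10^5 cells/ml, were run in triplicate wells alongside the infected series. Compound was added from 10× stocks at the start of the experiment. Viability was read by MTT after five days. CC50 is the concentration that lowers viability by 50%, taken as the median of two or three parallel assays.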

[6] = tested on: Human immunodeficiency virus 1; test: Antiviral activity against HIV1 RES056 harboring reverse transcriptase K103N/Y181C mutant infected in human MT4 cells assessed as inhibition of viral cytopathicity after 5 days by MTT assay; format: functional, organism-based; settings: Human immunodeficiency virus 1, RES056, MT4, 120 h; how it was run: as §1
[7] = tested on: Human immunodeficiency virus 1; test: Antiviral activity against wild-type HIV1 3B infected in human MT4 cells assessed as inhibition of viral cytopathicity after 5 days by MTT assay; format: functional, organism-based; settings: Human immunodeficiency virus 1, 3B, MT4, 120 h; how it was run: as §2

SMILES | Ratio EC50 [1] | selectivity ratio [2] | selectivity ratio [3] | pEC50 [4] | CC50 at 120 h [5] [µM] | pEC50 [6] | pEC50 [7]
Cc1cc(C)c(Oc2ccc([N+](=O)[O-])c(NC3CCN(Cc4ccc(C(=O)O)cc4)CC3)c2)c(C)c1 | >161 | < 1 | 161 | < 4.46 | 35 | < 4.46 | 6.66
COC(=O)c1ccc(CN2CCC(Nc3cc(Oc4c(C)cc(C)cc4C)ccc3[N+](=O)[O-])CC2)cc1 | >246 | – | > 246 | < 3.61 | > 248 | < 3.61 | 6.00
O=C1Nc2ccc(Cl)cc2[C@@](C#CC2CC2)(C(F)(F)F)O1 [EFAVIRENZ] | 70 | > 12 | > 855 | – | > 6.3 | – | 8.13
Cc1cc(C)c(Oc2ccc([N+](=O)[O-])c(NC3CCN(Cc4ccc(CO)cc4)CC3)c2)c(C)c1 | >255 | < 1 | 255 | < 4.60 | 25 | < 4.60 | 7.02
CC(=O)c1ccc(CN2CCC(Nc3cc(Oc4c(C)cc(C#N)cc4C)ccc3[N+](=O)[O-])CC2)cc1 | >1630 | – | > 1630 | < 3.60 | > 251 | < 3.60 | 6.82
Cc1cc(C#N)cc(C)c1Oc1ccc([N+](=O)[O-])c(NC2CCN(Cc3ccncc3)CC2)c1 | >336 | < 1 | 336 | < 4.72 | 19 | < 4.72 | 7.25
Cc1cc(C#N)cc(C)c1Oc1ccc([N+](=O)[O-])c(NC2CCN(Cc3ccc(CO)cc3)CC2)c1 | >80 | < 1 | 80 | < 4.96 | 11 | < 4.96 | 6.85
CC(=O)Nc1ccc(Oc2c(C)cc(C#N)cc2C)cc1NC1CCN(Cc2ccc(S(N)(=O)=O)cc2)CC1 | – | – | – | < 3.64 | > 228 | – | < 3.64
Cc1cc(C#N)cc(C)c1Oc1ccc([N+](=O)[O-])c(NC2CCN(Cc3ccc(C(=O)O)cc3)CC2)c1 | >159 | < 1 | 159 | < 4.52 | 30 | < 4.52 | 6.72
Cc1cc(C)c(Oc2ccc([N+](=O)[O-])c(NC3CCN(Cc4ccc(S(C)(=O)=O)cc4)CC3)c2)c(C)c1 | >5895 | < 1 | 5900 | < 3.80 | 158 | < 3.80 | 7.57
Cc1cc(C#N)cc(C)c1Oc1ccc([N+](=O)[O-])c(NC2CCN(Cc3ccc(C(N)=O)cc3)CC2)c1 | >430 | < 1 | 430 | < 4.57 | 27 | < 4.57 | 7.21
Cc1cc(C)c(Oc2ccc([N+](=O)[O-])c(NC3CCN(Cc4ccc(C(N)=O)cc4)CC3)c2)c(C)c1 | >457 | < 1 | 457 | < 4.57 | 27 | < 4.57 | 7.23
Cc1cc(C)c(Oc2ccc([N+](=O)[O-])c(NC3CCN(Cc4ccccc4)CC3)c2)c(C)c1 | >37 | < 1 | 37 | < 4.60 | 25 | < 4.60 | 6.18
Cc1cc(C#N)cc(C)c1Oc1ccc([N+](=O)[O-])c(NC2CCN(Cc3ccccc3)CC2)c1 | >4.4 | < 1 | 4.4 | < 5.55 | 2.8 | < 5.55 | 6.20
Cc1cc(C)c(Oc2ccc([N+](=O)[O-])c(NC3CCN(Cc4ccc(S(N)(=O)=O)cc4)CC3)c2)c(C)c1 | >615 | < 1 | 615 | < 4.66 | 22 | < 4.66 | 7.44
CC(C)Nc1cccnc1N1CCN(C(=O)c2cc3cc(NS(C)(=O)=O)ccc3[nH]2)CC1 [DELAVIRDINE] | >277 | – | > 277 | – | > 36 | < 4.44 | –
Cc1cc(C#N)cc(C)c1Oc1ccc([N+](=O)[O-])c(NC2CCN(Cc3ccc([N+](=O)[O-])cc3)CC2)c1 | >269 | < 1 | 269 | < 3.74 | 182 | < 3.74 | 6.17
O=c1[nH]cnc2c1ncn2[C@H]1CC[C@@H](CO)O1 [DIDANOSINE] | – | > 12 | > 11 | 4.74 | > 212 | – | 4.72
Cc1cc(C#N)cc(C)c1Oc1ccc([N+](=O)[O-])c(NC2CCN(Cc3ccc(S(N)(=O)=O)cc3)CC2)c1 | >782 | < 1 | 782 | < 4.64 | 23 | < 4.64 | 7.54
Cc1cc(C)c(Oc2ccc([N+](=O)[O-])c(NC3CCN(Cc4ccc([N+](=O)[O-])cc4)CC3)c2)c(C)c1 | >70 | < 1 | 70 | < 3.83 | 147 | < 3.83 | 5.68
Cc1cn([C@H]2C[C@H](N=[N+]=[N-])[C@@H](CO)O2)c(=O)[nH]c1=O [ZIDOVUDINE] | – | > 12600 | > 13100 | 8.24 | > 94 | 8.13 | 8.14
CC(=O)c1ccc(CN2CCC(Nc3cc(Oc4c(C)cc(C)cc4C)ccc3[N+](=O)[O-])CC2)cc1 | >1312 | < 1 | 1310 | < 3.86 | 138 | < 3.86 | 6.96
COC(=O)c1ccc(CN2CCC(Nc3cc(Oc4c(C)cc(C#N)cc4C)ccc3[N+](=O)[O-])CC2)cc1 | >1208 | – | ≥ 1210 | < 3.80 | ≥ 160 | < 3.80 | 6.89
